Laboratory results as given in ChEMBL document CHEMBL5247578, “Effective synthesis of benzimidazoles-imidazo[1,2-a]pyrazine conjugates: A comparative study of mono-and bis-benzimidazoles for antitumor activity” (Eur J Med Chem, 2019).

Tests used:
Format in all cases: functional
[1] = system: T47D; assay: Antiproliferative activity against human T47D cells assessed as cell growth inhibition at 10 uM incubated for 48 hrs by sulforhodamine B assay relative to control
In short: (§1)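 NCI-60 single-dose screen at 10^-5 M. Cells grown in RPMI 1640 with 5% FBS and 2 mM L-glutamine, plated at 5,000–40,000 cells/well, and preincubated 24 h. Drug (DMSO stock) added and incubated 48 h at 37 °C, 5% CO2. Adherent cells fixed with cold TCA, stained with 0.4% SRB in 1% acetic acid, dye solubilized in 10 mM trizma base, A515 read. Percent growth taken against time-zero and untreated control.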

[2] = system: BT-549; assay: Antiproliferative activity against human BT-549 cells assessed as cell growth inhibition at 10 uM incubated for 48 hrs by sulforhodamine B assay relative to control
In short: (§2)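 Single-dose NCI-60 prescreen at 10^-5 M. Cells in RPMI 1640 with 5% FBS and 2 mM L-glutamine, seeded 5,000–40,000 cells/well with 24 h preincubation, then drug exposure for 48 h at 37 °C under 5% CO2. Growth read by SRB staining of TCA-fixed cells at 515 nm against time-zero and untreated controls. Negative growth values denote cell kill.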

[3] = system: MDA-MB-231; assay: Antiproliferative activity against human MDA-MB-231 cells assessed as cell growth inhibition at 10 uM incubated for 48 hrs by sulforhodamine B assay relative to control; in short: as §1
[4] = system: DU-145; assay: Antiproliferative activity against human DU-145 cells assessed as cell growth inhibition at 10 uM incubated for 48 hrs by sulforhodamine B assay relative to control
In short: (§3)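 NCI-60 one-dose prescreen at 10^-5 M. Cells grown in RPMI 1640 with 5% FBS and 2 mM glutamine, preincubated 24 h, then exposed 48 h at 37 °C. Adherent lines TCA-fixed, SRB-stained, A515 read. Growth percent relative to time-zero and control; negative values mean cell kill.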

[5] = system: TK-10; assay: Antiproliferative activity against human TK-10 cells assessed as cell growth inhibition at 10 uM incubated for 48 hrs by sulforhodamine B assay relative to control; in short: as §1
[6] = system: OVCAR-8; assay: Antiproliferative activity against human OVCAR-8 cells assessed as cell growth inhibition at 10 uM incubated for 48 hrs by sulforhodamine B assay relative to control; in short: as §1
[7] = system: OVCAR-5; assay: Antiproliferative activity against human OVCAR-5 cells assessed as cell growth inhibition at 10 uM incubated for 48 hrs by sulforhodamine B assay relative to control; in short: as §1
[8] = system: OVCAR-4; assay: Antiproliferative activity against human OVCAR-4 cells assessed as cell growth inhibition at 10 uM incubated for 48 hrs by sulforhodamine B assay relative to control; in short: as §1
[9] = system: IGROV-1; assay: Antiproliferative activity against human IGROV-1 cells assessed as cell growth inhibition at 10 uM incubated for 48 hrs by sulforhodamine B assay relative to control; in short: as §1
[10] = system: SNB-75; assay: Antiproliferative activity against human SNB-75 cells assessed as cell growth inhibition at 10 uM incubated for 48 hrs by sulforhodamine B assay relative to control; in short: as §1
[11] = system: SNB-19; assay: Antiproliferative activity against human SNB-19 cells assessed as cell growth inhibition at 10 uM incubated for 48 hrs by sulforhodamine B assay relative to control; in short: as §1
[12] = system: SF-539; assay: Antiproliferative activity against human SF-539 cells assessed as cell growth inhibition at 10 uM incubated for 48 hrs by sulforhodamine B assay relative to control; in short: as §1
[13] = system: HCT-15; assay: Antiproliferative activity against human HCT-15 cells assessed as cell growth inhibition at 10 uM incubated for 48 hrs by sulforhodamine B assay relative to control; in short: as §3
[14] = system: NCI-H322M; assay: Antiproliferative activity against human NCI-H322M cells assessed as cell growth inhibition at 10 uM incubated for 48 hrs by sulforhodamine B assay relative to control; in short: as §1
[15] = system: HOP-62; assay: Antiproliferative activity against human HOP-62 cells assessed as cell growth inhibition at 10 uM incubated for 48 hrs by sulforhodamine B assay relative to control; in short: as §3
[16] = system: EKVX; assay: Antiproliferative activity against human EKVX cells assessed as cell growth inhibition at 10 uM incubated for 48 hrs by sulforhodamine B assay relative to control; in short: as §3
[17] = system: A549; assay: Antiproliferative activity against human A549 cells assessed as cell growth inhibition at 10 uM incubated for 48 hrs by sulforhodamine B assay relative to control; in short: as §2
[18] = system: RPMI-8226; assay: Antiproliferative activity against human RPMI-8226 cells assessed as cell growth inhibition at 10 uM incubated for 48 hrs by sulforhodamine B assay relative to control; in short: as §1
[19] = system: MOLT-4; assay: Antiproliferative activity against human MOLT-4 cells assessed as cell growth inhibition at 10 uM incubated for 48 hrs by sulforhodamine B assay relative to control; in short: as §1
[20] = system: K562; assay: Antiproliferative activity against human K562 cells assessed as cell growth inhibition at 10 uM incubated for 48 hrs by sulforhodamine B assay relative to control; in short: as §1
[21] = system: HL-60; assay: Antiproliferative activity against human HL-60 cells assessed as cell growth inhibition at 10 uM incubated for 48 hrs by sulforhodamine B assay relative to control; in short: as §3
[22] = system: A498; assay: Antiproliferative activity against human A498 cells assessed as cell growth inhibition at 10 uM incubated for 48 hrs by sulforhodamine B assay relative to control; in short: as §2
[23] = system: SK-OV-3; assay: Antiproliferative activity against human SK-OV-3 cells assessed as cell growth inhibition at 10 uM incubated for 48 hrs by sulforhodamine B assay relative to control; in short: as §1
[24] = system: HCT-116; assay: Antiproliferative activity against human HCT-116 cells assessed as cell growth inhibition at 10 uM incubated for 48 hrs by sulforhodamine B assay relative to control; in short: as §3
[25] = system: UACC-257; assay: Antiproliferative activity against human UACC-257 cells assessed as cell growth inhibition at 10 uM incubated for 48 hrs by sulforhodamine B assay relative to control; in short: as §1
[26] = system: SK-MEL-28; assay: Antiproliferative activity against human SK-MEL-28 cells assessed as cell growth inhibition at 10 uM incubated for 48 hrs by sulforhodamine B assay relative to control; in short: as §1
[27] = system: CAKI-1; assay: Antiproliferative activity against human CAKI-1 cells assessed as cell growth inhibition at 10 uM incubated for 48 hrs by sulforhodamine B assay relative to control; in short: as §2

## Brc1cn2ccnc2c(-c2ccc3ncn(C4CCCCC4)c3c2)n1
[1]
  inhibition at 10 µM: 49.7%
[2]
  inhibition at 10 µM: 5.16%
[3]
  inhibition at 10 µM: 24.2%
[4]
  inhibition at 10 µM: 6.2%
[5]
  inhibition at 10 µM: 5.55%
[6]
  inhibition at 10 µM: 4.92%
[7]
  inhibition at 10 µM: 6.64%
[8]
  inhibition at 10 µM: 9.15%
[9]
  inhibition at 10 µM: 6.6%
[10]
  inhibition at 10 µM: 21.2%
[11]
  inhibition at 10 µM: 8.09%
[12]
  inhibition at 10 µM: 10%
[13]
  inhibition at 10 µM: 13.1%
[14]
  inhibition at 10 µM: 18.1%
[15]
  inhibition at 10 µM: 21.7%
[16]
  inhibition at 10 µM: 12%
[17]
  inhibition at 10 µM: 9.36%
[18]
  inhibition at 10 µM: 14.9%
[19]
  inhibition at 10 µM: 26.3%
[20]
  inhibition at 10 µM: 18%
[21]
  inhibition at 10 µM: 18%

## COc1ccccc1-c1cn2ccnc2c(-c2ccc3ncn(C4CCCCC4)c3c2)n1
[1]
  inhibition at 10 µM: 36.6%
[3]
  inhibition at 10 µM: 15.9%
[22]
  inhibition at 10 µM: 13.9%
[23]
  inhibition at 10 µM: 10.6%
[6]
  inhibition at 10 µM: 8.78%
[7]
  inhibition at 10 µM: 6.61%
[8]
  inhibition at 10 µM: 13.2%
[10]
  inhibition at 10 µM: 35%
[11]
  inhibition at 10 µM: 11.1%
[12]
  inhibition at 10 µM: 8.07%
[13]
  inhibition at 10 µM: 33.6%
[24]
  inhibition at 10 µM: 28.3%
[16]
  inhibition at 10 µM: 13.3%
[17]
  inhibition at 10 µM: 13.9%
[18]
  inhibition at 10 µM: 35.9%
[19]
  inhibition at 10 µM: 22.4%
[20]
  inhibition at 10 µM: 22.6%
[21]
  inhibition at 10 µM: 14.6%

## Brc1ccc(-c2cn3ccnc3c(-c3ccc4ncn(C5CCCCC5)c4c3)n2)cc1
[1]
  inhibition at 10 µM: 55%
[2]
  inhibition at 10 µM: 35.1%
[3]
  inhibition at 10 µM: 22.8%
[4]
  inhibition at 10 µM: 5.66%
[22]
  inhibition at 10 µM: 20.7%
[23]
  inhibition at 10 µM: 6.44%
[6]
  inhibition at 10 µM: 13.2%
[7]
  inhibition at 10 µM: 8.95%
[8]
  inhibition at 10 µM: 10.5%
[9]
  inhibition at 10 µM: 9.4%
[25]
  inhibition at 10 µM: 7.3%
[26]
  inhibition at 10 µM: 28.3%
[10]
  inhibition at 10 µM: 34.5%
[11]
  inhibition at 10 µM: 18.3%
[12]
  inhibition at 10 µM: 24.4%
[13]
  inhibition at 10 µM: 35.8%
[24]
  inhibition at 10 µM: 31.2%
[14]
  inhibition at 10 µM: 4.21%
[16]
  inhibition at 10 µM: 16.2%
[17]
  inhibition at 10 µM: 15.3%
[18]
  inhibition at 10 µM: 32%
[19]
  inhibition at 10 µM: 20.4%
[20]
  inhibition at 10 µM: 59%
[21]
  inhibition at 10 µM: 23.2%

## c1ccc(Cn2cnc3ccc(-c4nc(-c5cccc6ccccc56)cn5ccnc45)cc32)cc1
[1]
  inhibition at 10 µM: 73.8%
[3]
  inhibition at 10 µM: 28.7%
[27]
  inhibition at 10 µM: 27.1%
[22]
  inhibition at 10 µM: 6.74%
[6]
  inhibition at 10 µM: 6.22%
[7]
  inhibition at 10 µM: 1.83%
[8]
  inhibition at 10 µM: 7.88%
[9]
  inhibition at 10 µM: 11.3%
[10]
  inhibition at 10 µM: 16.2%
[11]
  inhibition at 10 µM: 5.12%
[12]
  inhibition at 10 µM: 4.22%
[13]
  inhibition at 10 µM: 8.2%
[24]
  inhibition at 10 µM: 32.9%
[14]
  inhibition at 10 µM: 1.34%
[15]
  inhibition at 10 µM: 14%
[16]
  inhibition at 10 µM: 24.6%
[17]
  inhibition at 10 µM: 7.31%
[18]
  inhibition at 10 µM: 26.9%
[19]
  inhibition at 10 µM: 22.3%
